Source: the array DNA melting data of Ke et al. (doi:10.1101/2024.01.08.574731)

What was measured:
[1] = folding enthalpy; higher = less favourable; fluorescence melt of hairpins on a sequencing array, two-state fit; details: sodium 0.088 M
In short: (§1)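 Two-state fits, bootstrapped, provided melting temperature and folding enthalpy from Cy3 fluorescence normalised to pre-quench Cy3 and to control constructs. Library hairpins with annealed Cy3 and quencher oligos were imaged on a sequenced MiSeq flow cell in 50 mM Na-HEPES pH 8.0, 25 mM NaCl, at 2.5 °C intervals up to 60 °C. Four replicates were combined with inverse-variance weighting. A 9.35 °C upward shift was applied to fitted temperatures to match UV melts.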

[2] = melting temperature; fluorescence melt of hairpins on a sequencing array, two-state fit, raised by 9.35 °C to match UV melts; details: sodium 0.088 M
In short: as §1

Sequence | folding enthalpy [1] | Tm [2]
GTTCTTCGAAAGAATAAC (((.(((....))).))) | -15.6 kcal/mol | 33.6 °C
GTTCTTGAAAAAGAAC ((((((....)))))) | -34.2 kcal/mol | 46.9 °C
GTTCTTGGAAACAGGAAC ((((.((....)).)))) | -34.1 kcal/mol | 39.9 °C
GTTGAACCGAAAGGTAAC (((..(((....)))))) | -12.9 kcal/mol | 31.1 °C
GTTGAAGGAAACTCCAAC ((((.((....)).)))) | -17.5 kcal/mol | 29.5 °C
GTTGAAGGAAACTTCAAC (((((((....))))))) | -51.5 kcal/mol | 54.2 °C
GTTGACGAAAGTCAAAAC ((((((....)))..))) | -11.5 kcal/mol | 38.4 °C
GTTGACGAAAGTCATAAC ((((((....)))..))) | -12.9 kcal/mol | 33.5 °C
GTTGACGAAAGTCGCAAC ((((((....)))..))) | -13.3 kcal/mol | 31 °C
GTTGACGAAAGTCGGAAC ((((((....)))..))) | -8.87 kcal/mol | 32.7 °C
GTTGACGAAAGTCTCAAC ((((((....)))..))) | -9.94 kcal/mol | 28 °C
GTTGACGAAAGTCTTAAC ((((((....)))..))) | -10 kcal/mol | 28.1 °C
GTTGAGACGAAAGTCAAC (((..(((....)))))) | -15.6 kcal/mol | 38.4 °C
GTTGAGCGAAAGCTAAAC (((.(((....))).))) | -26.5 kcal/mol | 48 °C
GTTGAGGGAAACCTTAAC (((.(((....))).))) | -31.4 kcal/mol | 37 °C
GTTGAGGGAAACCTTGAC ((..(((....)))..)) | -12 kcal/mol | 29.7 °C
GTTGAGGGAAACTTCAAC (((((.(....).))))) | -33.6 kcal/mol | 40.5 °C
GTTGATGAAAATCAAC ((((((....)))))) | -33.9 kcal/mol | 52.4 °C
GTTGCACCGAAAGGTAAC (((..(((....)))))) | -14.4 kcal/mol | 30.4 °C
GTTGCAGCGAAAGCTAAC (((..(((....)))))) | -11.6 kcal/mol | 29.2 °C
GTTGCAGGAAACTACAAC ((((.((....)).)))) | -27.6 kcal/mol | 37 °C
GTTGCCGAAAGGCACAAC ((((((....)))..))) | -8.02 kcal/mol | 35.7 °C
GTTGCCGAAAGGCCGAAC ((((((....)))..))) | -7.22 kcal/mol | 27.1 °C

Sequence | folding enthalpy [1] | Tm [2]
GTTGCCGGAAACGGCAGC (.(((((....))))).) | -14.4 kcal/mol | 57.5 °C
GTTGCGCCGAAAGGCAAC (((..(((....)))))) | -13.2 kcal/mol | 42.4 °C
GTTGCGCGAAAGCGTAAC (((.(((....))).))) | -29.8 kcal/mol | 58.1 °C
GTTGCTCGAAAGAGAAAC (((.(((....))).))) | -32.3 kcal/mol | 48 °C
GTTGCTCGAAAGAGGAAC (((.(((....))).))) | -38.2 kcal/mol | 53.9 °C
GTTGCTGGAAACAGTGAC ((..(((....)))..)) | -28.4 kcal/mol | 39.2 °C
GTTGGACGAAAGTCGAAC (((.(((....))).))) | -16.8 kcal/mol | 49.1 °C
GTTGGAGGAAACTCCAAC (((((((....))))))) | -36 kcal/mol | 60.8 °C
GTTGGAGGAAACTTCGAC ((.(.((....)).).)) | -24.3 kcal/mol | 34.2 °C
GTTGGATCGAAAGATAAC (((..(((....)))))) | -6.79 kcal/mol | 27.3 °C
GTTGGCCGAAAGGCAAAC (((.(((....))).))) | -21.8 kcal/mol | 56.8 °C
GTTGGCGAAAGCCATAAC ((((((....)))..))) | -10.2 kcal/mol | 35.7 °C
GTTGGCGAAAGCCGAAC ((((((....))).))) | -13.8 kcal/mol | 50.5 °C
GTTGGCGAAAGCCTCAAC ((((((....)))..))) | -10.6 kcal/mol | 29.9 °C
GTTGGCGGAAACGCTAAC (((.(((....))).))) | -30.9 kcal/mol | 53.1 °C
GTTGGGAAACCAAC (((((....))))) | -27.9 kcal/mol | 51.7 °C
GTTGGGCCGAAAGGCAAC (((..(((....)))))) | -15.3 kcal/mol | 45.4 °C
GTTGGGGGAAACCCCAAC (((((((....))))))) | -45.9 kcal/mol | 65.6 °C
GTTGGGGGAAACCCTAAC (((.(((....))).))) | -26.6 kcal/mol | 45.1 °C
GTTGGGGGAAACCCTGAC ((..(((....)))..)) | -23.8 kcal/mol | 35.6 °C
GTTGGGGGAAACCTCGAC ((.(.((....)).).)) | -23.5 kcal/mol | 34.7 °C
GTTGGGGGAAACTCCAGC (.(((.(....).))).) | -23.5 kcal/mol | 35.8 °C
GTTGGTCGAAAGACAAAC (((.(((....))).))) | -26.5 kcal/mol | 48.5 °C
